Laboratory results as given in ChEMBL document CHEMBL4371016, “Proline- and Arginine-Rich Peptides as Flexible Allosteric Modulators of Human Proteasome Activity” (J Med Chem, 2019).
Active and inactive are the calls of the source. The rule behind the calls is not given here. Residues, ends and D or L forms follow the SMILES beside them.

Tests used:
[1] = molecular target: Proteasome subunit beta type-6 (Homo sapiens) (UniProt P28072); assay: Positive allosteric modulation of latent human erythrocytes 20S proteasome caspase like activity at 10 uM using Z-LLE-AMC as substrate measured every 1 min up to 60 mins by fluorescence assay relative to control
Proteasome subunit beta type-6 (Homo sapiens), sequence (P28072 whole entry, looked up): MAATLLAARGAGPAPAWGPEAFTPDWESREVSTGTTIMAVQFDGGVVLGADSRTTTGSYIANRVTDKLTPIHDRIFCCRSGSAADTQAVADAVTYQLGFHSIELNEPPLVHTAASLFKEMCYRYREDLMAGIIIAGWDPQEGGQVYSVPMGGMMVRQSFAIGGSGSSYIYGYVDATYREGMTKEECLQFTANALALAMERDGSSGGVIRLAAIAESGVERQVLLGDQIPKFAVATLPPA

[2] = molecular target: T1, Proteasome Macropain subunit MB1 (Homo sapiens) (UniProt P28074); assay: Positive allosteric modulation of latent human erythrocytes 20S proteasome chymotrypsin like activity using LFP as substrate measured every 2 mins up to 60 mins by fluorescence assay
T1 sequence (whole entry): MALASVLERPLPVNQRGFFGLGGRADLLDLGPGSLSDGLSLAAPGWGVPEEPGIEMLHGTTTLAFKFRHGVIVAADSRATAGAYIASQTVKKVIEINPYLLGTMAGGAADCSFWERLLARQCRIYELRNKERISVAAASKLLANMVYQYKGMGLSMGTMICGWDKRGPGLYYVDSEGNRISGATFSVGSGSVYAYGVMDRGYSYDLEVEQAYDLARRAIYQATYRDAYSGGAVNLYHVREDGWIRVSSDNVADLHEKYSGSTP

[3] = molecular target: T1, Proteasome Macropain subunit MB1 (Homo sapiens); assay: Negative allosteric modulation of SDS-activated human erythrocytes 20S proteasome chymotrypsin like activity up to 10 uM using LFP as substrate measured every 2 mins up to 60 mins by fluorescence assay
[4] = molecular target: T2, 20S proteasome (Homo sapiens) (UniProt P49721+P20618+P28074+P28062+P28065+P28072+P25786+P25787+P25788+P25789+P28066+P60900+O14818+Q8TAA3+P40306+A5LHX3+P49720+P28070+Q99436); assay: Positive allosteric modulation of SDS-activated human erythrocytes 20S proteasome assessed as increase in yeast enolase degradation at 10 uM after 4 hr by SDS-PAGE analysis
[5] = molecular target: T2, 20S proteasome (Homo sapiens); assay: Positive allosteric modulation of SDS-activated human erythrocytes 20S proteasome assessed as increase in human alpha-synuclein degradation at 10 uM after 1 hr by SDS-PAGE analysis
[6] = molecular target: T2, 20S proteasome (Homo sapiens); assay: Negative allosteric modulation of SDS-activated human erythrocytes 20S proteasome assessed as reduction in human alpha-synuclein degradation at 1 uM after 1 hr by SDS-PAGE analysis
Method in brief: (§1)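 Human α-synuclein or yeast enolase digested by human 20S activated with 0.01% SDS (20S:substrate 1:100 pmol α-syn, 1:10 pmol enolase) in 20 mM HEPES pH 7.4 at 37 °C for 1 h (α-syn) or 4 h (enolase). DMSO at or below 0.05%. SDS–PAGE (12% or 10%) with Coomassie staining; remaining substrate densitometry as percent of control; at least three experiments, mean ± SEM.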

[7] = molecular target: T3, Proteasome component C5 (Homo sapiens) (UniProt P20618); assay: Positive allosteric modulation of latent human erythrocytes 20S proteasome caspase like activity at 10 uM measured every 1 min up to 60 mins by fluorescence assay relative to control
T3 sequence (whole entry): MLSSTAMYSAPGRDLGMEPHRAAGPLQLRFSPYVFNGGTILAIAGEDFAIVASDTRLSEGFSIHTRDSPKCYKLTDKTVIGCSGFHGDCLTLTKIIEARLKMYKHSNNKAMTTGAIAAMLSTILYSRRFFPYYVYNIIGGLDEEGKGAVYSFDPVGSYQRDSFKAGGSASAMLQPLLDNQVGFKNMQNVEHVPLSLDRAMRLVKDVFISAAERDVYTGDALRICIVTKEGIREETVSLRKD

[8] = molecular target: T1, Proteasome Macropain subunit MB1 (Homo sapiens); assay: Positive allosteric modulation of latent human erythrocytes 20S proteasome chymotrypsin like activity at 25 uM using Suc-LLVY-AMC as substrate measured every 2 mins up to 60 mins by fluorescence assay relative to control
[9] = molecular target: T2, 20S proteasome (Homo sapiens); assay: Positive allosteric modulation of SDS-activated human erythrocytes 20S proteasome assessed as increase in yeast enolase degradation at 1 uM after 4 hr by SDS-PAGE analysis relative to control
[10] = molecular target: T1, Proteasome Macropain subunit MB1 (Homo sapiens); assay: Positive allosteric modulation of latent human erythrocytes 20S proteasome chymotrypsin like activity up to 10 uM using LFP as substrate measured every 2 mins up to 60 mins by fluorescence assay
[11] = molecular target: Proteasome Macropain subunit (Homo sapiens) (UniProt P49721); assay: Negative allosteric modulation of SDS-activated human erythrocytes 20S proteasome trypsin like activity at 10 uM using Boc-LRR-AMC as substrate measured every 2 mins up to 60 mins by fluorescence assay
Proteasome Macropain subunit (Homo sapiens), sequence (P49721 whole entry): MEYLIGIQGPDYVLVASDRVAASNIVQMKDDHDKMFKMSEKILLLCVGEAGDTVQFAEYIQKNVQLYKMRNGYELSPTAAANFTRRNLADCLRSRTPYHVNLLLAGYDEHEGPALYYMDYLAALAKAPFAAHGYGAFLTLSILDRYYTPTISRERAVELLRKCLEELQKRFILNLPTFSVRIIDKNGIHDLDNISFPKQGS

[12] = molecular target: T3, Proteasome component C5 (Homo sapiens); assay: Negative allosteric modulation of SDS-activated human erythrocytes 20S proteasome caspase like activity at lower concentration using Z-LLE-AMC as substrate measured every 2 mins up to 60 mins by fluorescence assay
[13] = molecular target: T2, 20S proteasome (Homo sapiens); assay: Negative allosteric modulation of SDS-activated human erythrocytes 20S proteasome assessed as reduction in yeast enolase degradation at 10 uM after 4 hr by SDS-PAGE analysis
[14] = molecular target: T2, 20S proteasome (Homo sapiens); assay: Negative allosteric modulation of SDS-activated human erythrocytes 20S proteasome assessed as reduction in yeast enolase degradation at 1 uM after 4 hr by SDS-PAGE analysis
[15] = molecular target: T1, Proteasome Macropain subunit MB1 (Homo sapiens); assay: Positive allosteric modulation of latent human erythrocytes 20S proteasome chymotrypsin like activity at 1 uM using Suc-LLVY-AMC as substrate measured every 2 mins up to 60 mins by fluorescence assay
[16] = molecular target: T1, Proteasome Macropain subunit MB1 (Homo sapiens); assay: Negative allosteric modulation of SDS-activated human erythrocytes 20S proteasome chymotrypsin like activity using Suc-LLVY-AMC as substrate measured every 2 mins up to 60 mins by fluorescence assay
Method in brief: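 1.4 nM CP (0.001 mg/mL) in 50 mM Tris-HCl pH 8.0, activated with 0.005% SDS where stated, otherwise latent. Suc-LLVY-AMC at 100 μM final. AMC fluorescence read every 2 min up to 60 min at 37 °C. Activity relative to DMSO-treated enzyme, from at least three independent replicates. Peptide stocks 10 mM in DMSO.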

[17] = molecular target: T2, 20S proteasome (Homo sapiens); assay: Negative allosteric modulation of SDS-activated human erythrocytes 20S proteasome assessed as reduction in human alpha-synuclein degradation at 10 uM after 1 hr by SDS-PAGE analysis
Method in brief: as §1

[18] = molecular target: T1, Proteasome Macropain subunit MB1 (Homo sapiens); assay: Positive allosteric modulation of latent human erythrocytes 20S proteasome chymotrypsin like activity up to 10 uM using LFP as substrate measured every 2 mins up to 60 mins by fluorescence assay

Row | SMILES | fold change (FC) [1] | Activity [2] | Activity [3] | Activity [4] | Activity [5] | fold change (FC) [7] | fold change (FC) [8] | Activity [9] | Activity [10] | Activity [13] | Activity [14] | Activity [15] | Activity [16] | Activity [17] | Activity [6] | Activity [11] | Activity [12] | Activity [18]
1 | CC(C)C[C@H](NC(=O)[C@@H]1CCCN1C(=O)[C@@H]1CCCN1C(=O)[C@@H]1CCCN1C(=O)[C@@H]1CCCN1C(=O)[C@H](CCCNC(=N)N)NC(=O)[C@H](CCCNC(=N)N)NC(=O)[C@@H](N)CCCNC(=N)N)C(=O)N[C@@H](Cc1ccc(O)cc1)C(=O)N[C@@H](C)C(=O)O (H-RRRPPPPLYA-OH) | 5 to 7 | Dose-dependent effect | inactive | Active | Active | 5 to 7 | < 7 | Active |  |  |  |  |  |  | inactive |  |  | 
2 | CC(C)C[C@H](NC(=O)[C@H](Cc1ccc(O)cc1)NC(=O)[C@@H]1CCCN1C(=O)[C@@H]1CCCN1C(=O)[C@H](CCCNC(=N)N)NC(=O)[C@@H]1CCCN1C(=O)[C@H](CCCNC(=N)N)NC(=O)[C@H](CCCNC(=N)N)NC(=O)[C@@H](N)CCCNC(=N)N)C(=O)N1CCC[C@H]1C(=O)N[C@@H](CCCNC(=N)N)C(=O)O (H-RRRPRPPYLPR-OH) |  |  | Active |  |  |  |  |  | inactive | inactive | inactive | Active | Dose-dependent effect | Active |  | Active | Active | inactive
3 | CC(C)C[C@H](NC(=O)[C@H](Cc1ccc(O)cc1)NC(=O)[C@@H]1CCCN1C(=O)[C@@H]1CCCN1C(=O)[C@H](CCCNC(=N)N)NC(=O)[C@@H]1CCCN1C(=O)[C@H](CCCNC(=N)N)NC(=O)[C@H](CCCNC(=N)N)NC(=O)[C@@H](N)CCCNC(=N)N)C(=O)N1CCC[C@H]1C(=O)N[C@@H](CCCNC(=N)N)C(=O)N[C@@H](Cc1ccccc1)C(=O)NCC(=O)O (H-RRRPRPPYLPRFG-OH) |  |  | Active |  |  |  |  |  | inactive | Active | Active | Active |  | Active | Active | Active | Active | inactive
4 | CC(C)C[C@H](NC(=O)[C@H](Cc1ccc(O)cc1)NC(=O)[C@@H]1CCCN1C(=O)[C@@H]1CCCN1C(=O)[C@H](CCCNC(=N)N)NC(=O)[C@@H]1CCCN1C(=O)[C@H](CCCNC(=N)N)NC(=O)[C@H](CCCNC(=N)N)NC(=O)[C@@H](N)CCCNC(=N)N)C(=O)N1CCC[C@H]1C(=O)N[C@@H](CCCNC(=N)N)C(=O)N[C@@H](Cc1c[nH]c2ccccc12)C(=O)NCC(N)=O (H-RRRPRPPYLPRWG-NH2) |  |  | Active |  |  |  |  |  | inactive |  |  |  |  |  |  | Active | Active | inactive
5 | CC(C)C[C@H](NC(=O)[C@H](Cc1ccc(O)cc1)NC(=O)[C@H](CCCNC(=N)N)NC(=O)[C@H](CCCNC(=N)N)NC(=O)[C@@H](N)CCCNC(=N)N)C(=O)N1CCC[C@H]1C(=O)N[C@@H](CCCNC(=N)N)C(=O)N[C@@H](Cc1c[nH]c2ccccc12)C(=O)NCC(=O)O (H-RRRYLPRWG-OH) |  |  | Active |  |  |  |  |  | inactive |  |  |  | Dose-dependent effect |  |  | Active | Active | inactive

More lines, main results first:

Row | fold change (FC) [1] | Activity [2] | Activity [3] | Activity [4] | Activity [5] | fold change (FC) [7] | fold change (FC) [8] | Activity [9] | Activity [10] | Activity [13] | Activity [14] | Activity [15] | Activity [16] | Activity [17] | SMILES | Activity [6] | Activity [11] | Activity [12] | Activity [18]
6 |  |  | Active |  |  |  |  |  | inactive |  |  |  |  |  | CC(C)C[C@H](NC(=O)[C@H](Cc1ccc(O)cc1)NC(=O)[C@@H]1CCCN1C(=O)[C@@H]1CCCN1C(=O)[C@@H]1CCCN1C(=O)[C@@H]1CCCN1C(=O)[C@H](CCCNC(=N)N)NC(=O)[C@H](CCCNC(=N)N)NC(=O)[C@@H](N)CCCNC(=N)N)C(=O)N1CCC[C@H]1C(=O)N[C@@H](CCCNC(=N)N)C(=O)N[C@@H](Cc1c[nH]c2ccccc12)C(=O)NCC(=O)O (H-RRRPPPPYLPRWG-OH) |  |  |  | 
7 |  |  | Active |  |  |  |  |  | inactive | inactive | inactive | Active | Dose-dependent effect | Active | CC(C)C[C@H](NC(=O)[C@H](Cc1ccc(O)cc1)NC(=O)[C@H](CCCNC(=N)N)NC(=O)[C@H](CCCNC(=N)N)NC(=O)[C@@H](N)CCCNC(=N)N)C(=O)N1CCC[C@H]1C(=O)N[C@@H](CCCNC(=N)N)C(=O)N[C@@H](Cc1ccc(O)cc1)C(=O)N[C@@H](C)C(N)=O (H-RRRYLPRYA-NH2) |  | Active | Active | inactive
8 |  |  | Active |  |  |  |  |  | inactive |  |  |  |  |  | N=C(N)NCCC[C@H](NC(=O)[C@H](CCCNC(=N)N)NC(=O)[C@@H](N)CCCNC(=N)N)C(=O)N[C@@H](Cc1ccc(O)cc1)C(=O)N1CCC[C@H]1C(=O)N[C@@H](CCCNC(=N)N)C(=O)N[C@@H](Cc1c[nH]c2ccccc12)C(=O)NCC(=O)O (H-RRRYPRWG-OH) |  | Active | Active | inactive
